Laboratory results taken from PubChem BioAssay AID540295 (The Scripps Research Institute Molecular Screening Center, 2011).
Screen size: about 360,000 compounds; about 1,700 (0.47%) were called active. This excerpt belongs to a sample that is enriched for actives. Unmarked numbers belong to inactive results.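 How the source made its calls: active means inhibition above its plate's cutoff, the mean of tested wells on that plate plus 3 SD (cut at about 29% in these data); inactive means the rest.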

Each compound was assayed against Melanocortin receptor 4 (Homo sapiens) (UniProt P32245) (assay: blockers of MC4R Gs-cAMP response – cell-based, TR-FRET, antagonist arm of biased-ligand search, primary screen (AID 540295;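 further: 0% = Melanotan II alone and 100% = Melanotan II plus saturating MCL0020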)). Conditions: MC4R-expressing cells, MTII-stimulated cAMP, LANCE TR-FRET; at 6.5 µM; hits give high values.
Chain of Melanocortin receptor 4 (Homo sapiens) (P32245 whole entry, looked up): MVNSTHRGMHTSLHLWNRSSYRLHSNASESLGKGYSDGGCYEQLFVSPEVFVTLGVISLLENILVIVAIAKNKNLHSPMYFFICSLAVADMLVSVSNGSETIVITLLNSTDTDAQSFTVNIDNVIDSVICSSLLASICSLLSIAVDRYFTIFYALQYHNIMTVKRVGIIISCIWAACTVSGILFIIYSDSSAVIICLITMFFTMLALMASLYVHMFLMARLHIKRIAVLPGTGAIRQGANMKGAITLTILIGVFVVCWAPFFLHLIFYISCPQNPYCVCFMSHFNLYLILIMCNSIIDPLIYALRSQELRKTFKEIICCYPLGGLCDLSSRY
Method in brief: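 Material: U2OS-MC4R stable cell line | Reagent: Melanotan II challenge after compound preincubation | Doses: One concentration, 6.5 µM nominal | Incubation: 30-min compound preincubation, 1-h Melanotan II challenge, 1-h detection, room temperature | Signal: TR-FRET cAMP assay | Replicates: One well per compound, no replicates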
In the case of `COc1cccc(N2C(=O)NC(=O)/C(=C\c3ccc([N+](=O)[O-])s3)C2=O)c1`, the inhibition was 28.6% (active). For `O=C(N/N=C/c1c(O)n(C2CC2)c(=S)[nH]c1=O)c1ccccc1Cl`, the inhibition was 20.1%. `CCN1CCN(c2ccc([N+](=O)[O-])cc2C#N)CC1` was tested, and the inhibition was -10.7%. Work on `O=C(NC(=S)N1C[C@H]2C[C@H](C1)c1cccc(=O)n1C2)c1ccc(F)cc1` yielded an inhibition of 7.13%. `CC(C)c1c(CN(C)C(C)Cc2ccccc2)n(C)n(-c2ccccc2)c1=O` (stereo not given) showed an inhibition of 10.7%. For `Cc1c(C(=O)O)cccc1-n1c(C)cc(/C=C2\C(=O)NC(=O)N(c3ccc4c(c3)OCO4)C2=O)c1C`, the inhibition was 5.16%. For `COc1cc(OC)cc(C2(C#N)CCN(C)CC2)c1`, the inhibition was 17%. `CC(=O)c1c(O)n(C2CCCCCC2)c(=O)[nH]c1=O` showed an inhibition of 2.26%. With `Cc1cccc(N2C(=O)NC(=O)/C(=C\c3cnn(-c4ccccc4)c3)C2=O)c1` the inhibition was 35.2% (active). With `c1ccc(CCNC2CCCCCC2)cc1` the inhibition was 17.4%.
